Activity calls are given as the source filed them. The rule behind the calls is not given here.
What was measured:
Mus musculus [1] = test: Neurotoxicity in CF1 mouse at 100 mg/kg, ip after 4 hrs by rotarod test; assay type: toxicity, organism-based; parameters: dose 100 mg/kg, route intraperitoneal; details: in vivo
Method in brief: (§1)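 Rotorod neurotoxicity in male CF-1 mice (18–25 g) after i.p. compound in 0.5% methyl cellulose/water or PEG 200 at 30, 100 or 300 mg/kg; reported as number showing toxicity/number tested.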

Mus musculus [2] = test: Neurotoxicity in CF1 mouse at 300 mg/kg, ip after 4 hrs by rotarod test; assay type: toxicity, organism-based; parameters: dose 300 mg/kg, route intraperitoneal; details: in vivo; method in brief: as §1
Mus musculus [3] = test: Anticonvulsant activity in CF1 mouse assessed as protection against 6 Hz electric shock-induced seizures at 100 mg/kg, ip after 0.25 hrs; assay type: functional, organism-based; parameters: dose 100 mg/kg
Method in brief: (§2)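 Male CF-1 albino mice (18–25 g), compound suspended in 0.5% methyl cellulose/water or PEG 200, given i.p.; four mice per time point (0.25, 0.5, 1.0, 2.0, 4 h) challenged via corneal electrodes at 6 Hz, 32 mA for 3 s, current eliciting psychomotor seizure in 97% of animals; reported as protected/tested.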

Mus musculus [4] = test: Anticonvulsant activity in CF1 mouse assessed as protection against 6 Hz electric shock-induced seizures at 100 mg/kg, ip after 2 hrs; assay type: functional, organism-based; parameters: dose 100 mg/kg; method in brief: as §2
Mus musculus [5] = test: Anticonvulsant activity in CF1 mouse assessed as protection against 6 Hz electric shock-induced seizures at 100 mg/kg, ip after 4 hrs; assay type: functional, organism-based; parameters: dose 100 mg/kg; method in brief: as §2
Mus musculus [6] = test: Anticonvulsant activity in CF1 mouse assessed as protection against maximal electroshock-induced seizures at 30 mg/kg, ip after 0.5 hrs; assay type: functional, organism-based; parameters: dose 30 mg/kg
Method in brief: (§3)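 Male CF-1 albino mice (18–25 g), dosed i.p. at 30, 100 or 300 mg/kg in 0.5% methyl cellulose/water or PEG 200 (0.01 ml/g); tested at intervals after dosing; protection = abolition of hind limb tonic extensor component of MES seizure; scored as protected/tested.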

Mus musculus [7] = test: Anticonvulsant activity in CF1 mouse assessed as protection against maximal electroshock-induced seizures at 30 mg/kg, ip after 4 hrs; assay type: functional, organism-based; parameters: dose 30 mg/kg; method in brief: as §3
Mus musculus [8] = test: Anticonvulsant activity in CF1 mouse assessed as protection against maximal electroshock-induced seizures at 100 mg/kg, ip after 0.5 hrs; assay type: functional, organism-based; parameters: dose 100 mg/kg; method in brief: as §3
Mus musculus [9] = test: Anticonvulsant activity in CF1 mouse assessed as protection against maximal electroshock-induced seizures at 100 mg/kg, ip after 4 hrs; assay type: functional, organism-based; parameters: dose 100 mg/kg; method in brief: as §3
Mus musculus [10] = test: Anticonvulsant activity in CF1 mouse assessed as protection against maximal electroshock-induced seizures at 300 mg/kg, ip after 0.5 hrs; assay type: functional, organism-based; parameters: dose 300 mg/kg; method in brief: as §3
Mus musculus [11] = test: Anticonvulsant activity in CF1 mouse assessed as protection against maximal electroshock-induced seizures at 300 mg/kg, ip after 4 hrs; assay type: functional, organism-based; parameters: dose 300 mg/kg; method in brief: as §3
Mus musculus [12] = test: Anticonvulsant activity in CF1 mouse assessed as protection against subcutaneous metrazole-induced seizures at 30 mg/kg, ip after 0.5 hrs; assay type: functional, organism-based; parameters: dose 30 mg/kg
Mus musculus [13] = test: Anticonvulsant activity in CF1 mouse assessed as protection against subcutaneous metrazole-induced seizures at 30 mg/kg, ip after 4 hrs; assay type: functional, organism-based; parameters: dose 30 mg/kg
Mus musculus [14] = test: Anticonvulsant activity in CF1 mouse assessed as protection against subcutaneous metrazole-induced seizures at 100 mg/kg, ip after 0.5 hrs; assay type: functional, organism-based; parameters: dose 100 mg/kg
Mus musculus [15] = test: Anticonvulsant activity in CF1 mouse assessed as protection against subcutaneous metrazole-induced seizures at 100 mg/kg, ip after 4 hrs; assay type: functional, organism-based; parameters: dose 100 mg/kg
Mus musculus [16] = test: Anticonvulsant activity in CF1 mouse assessed as protection against subcutaneous metrazole-induced seizures at 300 mg/kg, ip after 0.5 hrs; assay type: functional, organism-based; parameters: dose 300 mg/kg
Mus musculus [17] = test: Neurotoxicity in CF1 mouse at 30 mg/kg, ip after 0.5 hrs by rotarod test; assay type: toxicity, organism-based; parameters: dose 30 mg/kg, route intraperitoneal; details: in vivo; method in brief: as §1
Mus musculus [18] = test: Neurotoxicity in CF1 mouse at 100 mg/kg, ip after 0.5 hrs by rotarod test; assay type: toxicity, organism-based; parameters: dose 100 mg/kg, route intraperitoneal; details: in vivo; method in brief: as §1
Mus musculus [19] = test: Neurotoxicity in CF1 mouse at 300 mg/kg, ip after 0.5 hrs by rotarod test; assay type: toxicity, organism-based; parameters: dose 300 mg/kg, route intraperitoneal; details: in vivo; method in brief: as §1
Mus musculus [20] = test: Neurotoxicity in CF1 mouse at 30 mg/kg, ip after 4 hrs by rotarod test; assay type: toxicity, organism-based; parameters: dose 30 mg/kg, route intraperitoneal; details: in vivo; method in brief: as §1
Mus musculus [21] = test: Anticonvulsant activity in CF1 mouse assessed as protection against 6 Hz electric shock-induced seizures at 100 mg/kg, ip after 1 hr; assay type: functional, organism-based; parameters: dose 100 mg/kg; method in brief: as §2
Mus musculus [22] = test: Anticonvulsant activity in CF1 mouse assessed as protection against subcutaneous metrazole-induced seizures at 300 mg/kg, ip after 4 hrs; assay type: functional, organism-based; parameters: dose 300 mg/kg

Structure (SMILES) | Activity (Mus musculus [1]) | Activity (Mus musculus [2]) | Activity (Mus musculus [3]) | Activity (Mus musculus [5]) | Activity (Mus musculus [6]) | Activity (Mus musculus [7]) | Activity (Mus musculus [8]) | Activity (Mus musculus [9]) | Activity (Mus musculus [10]) | Activity (Mus musculus [11]) | Activity (Mus musculus [12]) | Activity (Mus musculus [13]) | Activity (Mus musculus [14]) | Activity (Mus musculus [15]) | Activity (Mus musculus [16]) | Activity (Mus musculus [17]) | Activity (Mus musculus [18]) | Activity (Mus musculus [19]) | Activity (Mus musculus [20]) | Activity (Mus musculus [22]) | also measured
CCCOc1c(C(=O)N/N=C\c2ccccc2)sc(C(=O)N/N=C/c2ccccc2)c1OCCC | Non-toxic | Non-toxic | inactive | inactive | inactive | inactive | inactive | inactive | inactive | inactive | inactive | inactive | inactive | inactive | inactive | Non-toxic | Non-toxic | Non-toxic | Non-toxic |  | Activity (Mus musculus [4]): inactive
CCCOc1c(C(=O)NN=C2CCCCCC2)sc(C(=O)NN=C2CCCCCC2)c1OCCC | Non-toxic | Non-toxic | inactive | inactive | inactive | inactive | inactive | inactive | inactive |  | inactive | inactive | inactive | inactive | inactive | Non-toxic | Non-toxic | Non-toxic | Non-toxic | inactive | Activity (Mus musculus [21]): inactive; Activity (Mus musculus [4]): inactive
CCCOc1c(C(=O)N/N=C(\C)c2cccs2)sc(C(=O)N/N=C(\C)c2cccs2)c1OCCC | Non-toxic | Non-toxic | inactive |  | inactive | inactive | inactive | inactive | inactive |  | inactive | inactive | inactive | inactive | inactive | Non-toxic | Non-toxic | Non-toxic | Non-toxic |  | 
CCCOc1c(C(=O)NN=C2CC(C)Sc3sc(S(N)(=O)=O)cc32)sc(C(=O)NN=C2CC(C)Sc3sc(S(N)(=O)=O)cc32)c1OCCC (stereo unspecified) | Non-toxic | Toxic |  |  | inactive | inactive | inactive | inactive | inactive | inactive | inactive | inactive | inactive | inactive | inactive | Non-toxic | Toxic | Toxic | Non-toxic | inactive | 
CCCOc1c(C(=O)N/N=C(\C)c2ccccn2)sc(C(=O)N/N=C(\C)c2ccccn2)c1OCCC | Non-toxic | Non-toxic |  |  | inactive | inactive | inactive | inactive | inactive | inactive | inactive | inactive | inactive | inactive | inactive | Non-toxic | Non-toxic | Non-toxic | Non-toxic | inactive | 
CCCOc1c(C(=O)N/N=C/c2ccc3cc(OC)ccc3c2)sc(C(=O)N/N=C/c2ccc3cc(OC)ccc3c2)c1OCCC | Non-toxic | Non-toxic |  |  | inactive | inactive | inactive | inactive | inactive | inactive | inactive | inactive | inactive | inactive | inactive | Non-toxic | Non-toxic | Non-toxic | Non-toxic | inactive | 
CCCOc1c(C(=O)N/N=C\c2ccc3c(c2)Cc2ccccc2-3)sc(C(=O)N/N=C/c2ccc3c(c2)Cc2ccccc2-3)c1OCCC | Non-toxic | Toxic | inactive | inactive | inactive | inactive | inactive | inactive | inactive | inactive | inactive | inactive |  | inactive | inactive | Non-toxic |  | Toxic | Non-toxic | inactive | 
CCCOc1c(C(=O)N/N=C(\C)c2c[nH]c3ccccc23)sc(C(=O)N/N=C(\C)c2c[nH]c3ccccc23)c1OCCC | Non-toxic | Non-toxic |  |  | inactive | inactive | inactive | inactive | inactive | inactive | inactive | inactive | inactive | inactive | inactive | Non-toxic | Non-toxic | Non-toxic | Non-toxic | inactive | 
CCCOc1c(C(=O)N/N=C\c2c[nH]c3ccccc23)sc(C(=O)N/N=C/c2c[nH]c3ccccc23)c1OCCC | Non-toxic | Non-toxic | inactive | inactive | inactive | inactive | inactive | inactive | inactive | inactive | inactive | inactive |  | inactive | inactive | Non-toxic | Toxic | Toxic | Non-toxic | inactive | Activity (Mus musculus [4]): inactive
CCCOc1c(C(=O)NN=C(C)C)sc(C(=O)NN=C(C)C)c1OCCC | Non-toxic | Non-toxic |  |  | inactive | inactive | inactive | inactive | inactive | inactive | inactive | inactive | inactive | inactive | inactive | Non-toxic | Non-toxic | Toxic | Non-toxic | inactive | 

Reference: ChEMBL document CHEMBL1154150, “Synthesis and anticonvulsant activity of some new bishydrazones derived from 3,4-dipropyloxythiophene” (Eur J Med Chem, 2009)
